In ChEMBL document CHEMBL4400556, “β-Lactones: A Novel Class of Ca2+-Independent Phospholipase A2 (Group VIA iPLA2) Inhibitors with the Ability To Inhibit β-Cell Apoptosis” (J Med Chem, 2019):
Activity calls are given as the source filed them. No cut-off for these calls is given here.

Key:
[1] = biological target: T1, 85/88 kDa calcium-independent phospholipase A2 (Homo sapiens) (UniProt O60733); experiment: Inhibition of human recombinant G6A iPLA2 at 0.091 mole fraction using arachidonyl-1-14C PAPC and PAPC incubated for 30 mins by HPLC-MS analysis based radioactivity-based group specific mixed micelle assay relative to control
T1 sequence (whole entry): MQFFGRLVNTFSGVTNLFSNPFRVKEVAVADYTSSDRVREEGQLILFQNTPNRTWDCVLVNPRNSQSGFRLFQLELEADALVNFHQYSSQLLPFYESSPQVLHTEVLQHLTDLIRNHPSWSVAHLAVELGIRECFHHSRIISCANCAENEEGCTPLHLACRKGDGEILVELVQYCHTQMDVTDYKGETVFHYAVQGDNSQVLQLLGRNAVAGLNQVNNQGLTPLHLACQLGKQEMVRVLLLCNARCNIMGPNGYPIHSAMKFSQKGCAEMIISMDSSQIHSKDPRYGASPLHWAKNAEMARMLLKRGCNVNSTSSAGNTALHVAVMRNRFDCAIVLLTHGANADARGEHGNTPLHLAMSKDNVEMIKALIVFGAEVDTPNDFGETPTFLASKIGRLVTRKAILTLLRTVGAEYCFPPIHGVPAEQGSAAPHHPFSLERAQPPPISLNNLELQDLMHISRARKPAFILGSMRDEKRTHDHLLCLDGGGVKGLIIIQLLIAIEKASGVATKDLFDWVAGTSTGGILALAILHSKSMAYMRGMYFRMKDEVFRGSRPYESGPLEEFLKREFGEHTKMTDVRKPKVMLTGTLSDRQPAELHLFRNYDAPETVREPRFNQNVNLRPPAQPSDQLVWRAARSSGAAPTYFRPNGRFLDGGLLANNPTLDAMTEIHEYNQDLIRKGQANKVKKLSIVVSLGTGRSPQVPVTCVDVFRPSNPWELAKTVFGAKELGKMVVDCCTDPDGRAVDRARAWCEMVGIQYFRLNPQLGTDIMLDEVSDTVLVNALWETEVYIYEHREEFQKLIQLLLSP
Method in brief: (§1)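 Human recombinant GVIA iPLA2, radioactivity mixed-micelle assay. Substrate: 400 μM Triton X-100, 98.3 μM PAPC, 1.7 μM arachidonyl-1-14C PAPC. Buffer: 100 mM HEPES pH 7.5, 2 mM ATP, 4 mM DTT. Screened at 0.091 mole fraction from DMSO.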

[2] = biological target: T2, Cytosolic phospholipase A2 (Homo sapiens) (UniProt P47712); experiment: Inhibition of human recombinant G4A cPLA2 at 0.091 mole fraction using arachidonyl-1-14C PAPC , PAPC and PIP2 incubated for 30 mins by HPLC-MS analysis based radioactivity-based group specific mixed micelle assay
T2 sequence (whole entry): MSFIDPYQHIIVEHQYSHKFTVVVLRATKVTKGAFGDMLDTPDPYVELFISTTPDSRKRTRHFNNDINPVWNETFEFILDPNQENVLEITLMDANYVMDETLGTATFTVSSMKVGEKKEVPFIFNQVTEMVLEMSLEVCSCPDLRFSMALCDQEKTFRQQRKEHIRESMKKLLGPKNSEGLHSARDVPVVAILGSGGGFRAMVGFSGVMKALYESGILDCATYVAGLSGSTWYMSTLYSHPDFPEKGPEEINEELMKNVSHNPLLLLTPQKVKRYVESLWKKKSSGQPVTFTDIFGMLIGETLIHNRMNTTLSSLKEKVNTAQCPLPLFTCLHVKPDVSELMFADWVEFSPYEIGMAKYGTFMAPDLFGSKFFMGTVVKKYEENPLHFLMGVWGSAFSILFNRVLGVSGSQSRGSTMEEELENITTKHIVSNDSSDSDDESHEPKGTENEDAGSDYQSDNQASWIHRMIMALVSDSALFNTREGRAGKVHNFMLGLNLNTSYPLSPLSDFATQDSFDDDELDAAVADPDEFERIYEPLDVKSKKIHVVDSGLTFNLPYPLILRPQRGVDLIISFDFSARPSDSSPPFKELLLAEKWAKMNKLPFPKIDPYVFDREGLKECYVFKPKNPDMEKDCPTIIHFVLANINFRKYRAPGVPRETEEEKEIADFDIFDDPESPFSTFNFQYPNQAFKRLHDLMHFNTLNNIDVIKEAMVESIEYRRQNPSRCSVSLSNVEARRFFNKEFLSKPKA
Method in brief: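 Human recombinant GIVA cPLA2, radioactivity mixed-micelle assay. Substrate: 400 μM Triton X-100, 95.3 μM PAPC, 1.7 μM arachidonyl-1-14C PAPC, 3 μM PIP2. Buffer: 100 mM HEPES pH 7.5, 90 μM CaCl2, 2 mM DTT, 0.1 mg/ml BSA. Screened at 0.091 mole fraction from DMSO stock. XI(50) fitted from % inhibition vs log mole fraction.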

Homo sapiens [3] = species on record: Homo sapiens; experiment: Inhibition of human recombinant G5 sPLA2 at 0.091 mole fraction using arachidonyl-1-14C PAPC and PAPC by HPLC-MS analysis based radioactivity-based group specific mixed micelle assay relative to control
Method in brief: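 Human recombinant GV sPLA2, radioactivity mixed-micelle assay. Substrate: 400 μM Triton X-100, 98.3 μM PAPC, 1.7 μM arachidonyl-1-14C PAPC. Buffer: 50 mM Tris-HCl pH 8.0, 5 mM CaCl2. Compound added from DMSO at 0.091 mole fraction; percent inhibition measured.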

[4] = biological target: T1, 85/88 kDa calcium-independent phospholipase A2 (Homo sapiens); experiment: (§2) Inhibition of human recombinant G6A iPLA2 using arachidonyl-1-14C PAPC and PAPC incubated for 30 mins by HPLC-MS analysis based radioactivity-based group specific mixed micelle assay; method in brief: as §1
[5] = biological target: T3, 85/88 kDa calcium-independent phospholipase A2 (Homo sapiens, UniProt O60733); experiment: as §2; method in brief: as §1
T3 sequence (O60733 whole entry): T1 sequence (whole entry)

INS1 [6] = experiment: Inhibition of IL-1beta/IFNgamma-induced apoptosis in rat INS-1 cells at 1 uM after 16 hrs by DAPI-based TUNEL assay; assay type: functional; conditions: INS1, 16 h
Method in brief: (§3)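 INS-1 cells exposed 16 h to IL-1β (100 U/mL) plus IFNγ (300 U/mL), with or without compound (0.10–10 μM) or DMSO vehicle (1 μL/mL). Apoptosis read by TUNEL (green) over total DAPI-stained nuclei, 6 fields per slide. The 6-field mean per slide is one replicate (n=3–12). Results given as mean ± SEM percent apoptotic cells.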

INS1 [7] = experiment: Inhibition of IL-1beta/IFNgamma-induced apoptosis in rat INS-1 cells at 10 uM after 16 hrs by DAPI-based TUNEL assay; assay type: functional; conditions: INS1, 16 h; method in brief: as §3
INS1 [8] = experiment: Cytotoxicity against rat INS-1 cells assessed as cell death at 10 uM after 16 hrs by TUNNEL assay (reference value: 7.06 +/- 0.36%); assay type: cell-based; conditions: ins1, 16 h
INS1 [9] = experiment: Inhibition of IL-1beta/IFNgamma-induced apoptosis in rat INS-1 cells at 0.1 uM after 16 hrs by DAPI-based TUNEL assay; assay type: functional, cell-based; method in brief: as §3
Homo sapiens [10] = species on record: Homo sapiens; experiment: Selectivity index, ratio of IC50 for inhibition of human recombinant G4A cPLA2 to IC50 for inhibition of human recombinant G6A iPLA2
INS1 [11] = experiment: Inhibition of IL-1beta/IFNgamma-induced apoptosis in rat INS-1 cells at 0.1 to 10 uM after 16 hrs by DAPI-based TUNEL assay

inhibition [1] [%]	inhibition [2] [%]	inhibition (Homo sapiens [3]) [%]	XI50 (mole fraction) [4]	Compound	also measured
81	89	27	–	CCC[C@@H]1OC(=O)[C@@H]1CCCc1ccc2ccccc2c1 (racemic)	–
85	95	29	0.038	CCC[C@@H]1OC(=O)[C@@H]1CCCc1ccc(OC)cc1 (racemic)	–
98	73	30	0.0003	CCC[C@H]1OC(=O)[C@@H]1CCCc1ccc2ccccc2c1 (racemic)	–
98	77	–	–	CCCC1OC(=O)C1CCCc1ccc2ccccc2c1 (centres undefined)	–
59	54	40	–	CCCCCCC1OC(=O)C1CCCc1ccc2ccccc2c1 (centres undefined)	–
96	81	–	–	CCCC1OC(=O)C1CCCc1ccccc1 (centres undefined)	–
93	85	29	–	CCC1OC(=O)C1CCCc1ccc2ccccc2c1 (centres undefined)	–
99	85	26	0.00019	CCC[C@H]1OC(=O)[C@@H]1CCCc1ccc(OC)cc1 (racemic)	–
92	97	< 25	–	CCC[C@@H]1OC(=O)[C@@H]1CCCc1ccccc1 (racemic)	–
99	90	25	0.00019	CCC[C@H]1OC(=O)[C@@H]1CCCc1ccccc1 (racemic)	–
89	85	26	–	CC1OC(=O)C1CCCc1ccc2ccccc2c1 (centres undefined)	–

Second part, the molecule before the results:

Compound	inhibition [1] [%]	inhibition [2] [%]	inhibition (Homo sapiens [3]) [%]	XI50 (mole fraction) [4]	also measured
CCCC1OC(=O)C1CCCCc1ccc2ccccc2c1 (centres undefined)	97	71	–	–	–
COc1ccc(CCCCC(=O)C(F)(F)C(F)(F)F)cc1	–	–	33	–	–
CCC[C@H]1OC(=O)[C@@H]1CCCCc1ccc2ccccc2c1 (racemic)	99	59	29	9e-05	–
O=C(CCCCc1ccccc1)C(F)(F)C(F)(F)F	–	–	28	–	–
CCCC1OC(=O)C1CCCc1ccc(OC)cc1 (centres undefined)	96	76	–	–	–
CCCCCCC1OC(=O)C1CCCc1ccccc1 (centres undefined)	89	91	47	–	–
CCCCCCC1OC(=O)C1CCCc1ccc(-c2ccccc2)cc1 (centres undefined)	78	58	40	–	–
CCC[C@@H]1OC(=O)[C@@H]1CCCCc1ccccc1 (racemic)	99	94	34	0.007	IC50 [5]: 3500 nM
CCC[C@H]1OC(=O)[C@@H]1CCCCc1ccccc1 (racemic)	100	88	25	2.1e-06	inhibition at 1 µM (INS1 [6]): 28%; inhibition at 10 µM (INS1 [7]): 41%; IC50 [5]: 1 nM; Activity (INS1 [8]): 9.51%; inhibition (INS1 [9]): inactive; Ratio IC50 (Homo sapiens [10]): 22000; inhibition (INS1 [11]): Dose-dependent effect
COc1ccc(CCSCC(=O)c2noc(C(C)(C)C)n2)cc1	–	–	38	0.0057	–
CCCC1OC(=O)C1CCCCc1ccccc1 (centres undefined)	100	84	–	–	–
CC(C)C1OC(=O)C1CCCc1ccccc1 (centres undefined)	93	85	29	–	–
O=C(CCCCc1ccc2ccccc2c1)C(F)(F)F	–	–	37	–	–
CCC[C@@H]1OC(=O)[C@@H]1CCCCc1ccc2ccccc2c1 (racemic)	95	72	< 25	0.0021	–
